The list is not random: actives were taken first. Their share in the collection is about 2.9%.
SUMO Mot1 rescue: inhibitors of SUMOylation pathway: yeast Mot1-301 growth rescue; S. cerevisiae Mot1-301 growth rescue, ATP luminescence, 38.5C; percent above DMSO median, 100 means doubled; growth rescue, % at 18.8 µM; AID 2716; hit rate 1% among 320,000;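 active = every valid replicate shows activation above 250% relative to neutral control wells; inactive = the rest, any valid replicate at or below 250%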
DNA FID counter: fluorescent intercalator displacement, NS3 helicase counter-screen; DNA fluorescent intercalator displacement, fluorescence; inhibition, % at 7.9 µM; hit rate 0.17% among 290,000; in the data active = inhibition above about 37%;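 note: higher means more ethidium bromide displaced from hairpin DNA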
UBC9 SUMO inh: SUMOylation inhibition; HTRF SUMOylation assay, SAE1/SAE2 + UBC9, in vitro; inhibition, % at 35 µM; hit rate 0.36% among 290,000; in the data active = inhibition above about 50%, passing the limit was not always enough
Target sequence (P63279 whole entry, looked up): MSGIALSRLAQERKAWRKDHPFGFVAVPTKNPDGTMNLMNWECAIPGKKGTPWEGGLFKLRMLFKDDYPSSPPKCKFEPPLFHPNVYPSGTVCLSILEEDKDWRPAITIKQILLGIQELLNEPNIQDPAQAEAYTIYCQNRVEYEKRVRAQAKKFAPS
VIM-2 inh: blocks Pseudomonas aeruginosa VIM-2 metallo-beta-lactamase; purified VIM-2, nitrocefin hydrolysis, epi-absorbance fluorescence; inhibition, % at 5.6 µM; hit rate 0.89% among 290,000; AID 1527;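 active = inhibition above the mean of all tested compounds plus 3 SD, cutoff set per screening run, cut at about 7.5% in these data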;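 note: red hydrolysis product quenches plate fluorescence so inhibitors raise well fluorescence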
NALP1 inh: inhibitors of NALP1 inflammasome in yeast; S. cerevisiae NALP1/ASC/caspase-1 growth, X-gal OD620, 72 h; inhibition, % at 10 µM; hit rate 0.61% among 280,000; in the data active = inhibition mostly above about 24%, no sharp cut-off; inactive = mostly below about 32%
IMP-1 inh-1: blocks Pseudomonas aeruginosa IMP-1 metallo-beta-lactamase; purified IMP-1, nitrocefin hydrolysis, epi-absorbance fluorescence; inhibition, % at 5.6 µM; hit rate 0.45% among 290,000;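 active = inhibition above the mean plus 3 SD of all compounds in the same screening run, cut at about 4.5% in these data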
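System: purified IMP-1; amount: IMP-1 0.2 nM before substrate addition; compound: single dose, 5.6 µM; times: 25 °C, 15 min preincubation, 25 min reaction; signal: Epi-absorbance via hydrolysed-nitrocefin quenching of white-plate fluorescence, 480/530 nm, EDTA stop; benchmarks: DMSO with and without IMP-1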
IMP-1 inh-2: blocks IMP-1 metallo-beta-lactamase in VIM-2 selectivity screen. shares compounds with VIM-2 inh. purified IMP-1, nitrocefin hydrolysis, epi-absorbance fluorescence. inhibition, % at 5.6 µM. 1,300 tested, under 10 active. AID 1856; call rule not given here
VIM-2 FRET ctr: counter-screen for VIM-2 inhibitors: epi-absorbance artifacts via FRET; shares compounds with VIM-2 inh; purified VIM-2, CCF2 FRET substrate hydrolysis; inhibition, % at 5.6 µM; hit rate 23% among 1,300; AID 1857;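 active = inhibition above the mean of all tested compounds plus 3 SD, cut at about 19% in these data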
TEM-1 inh: selectivity counter-screen for VIM-2 inhibitors: E. coli TEM-1 inhibitors | hit rate 3% among 1,300 | Purified TEM-1, nitrocefin hydrolysis, epi-absorbance fluorescence | shares compounds with VIM-2 inh | AID 1866 | inhibition, % at 5.6 µM;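 active = inhibition above that campaign's mean inhibition plus 3 SD, cut at about 0.46% in these data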
Target sequence (P62593 whole entry, looked up): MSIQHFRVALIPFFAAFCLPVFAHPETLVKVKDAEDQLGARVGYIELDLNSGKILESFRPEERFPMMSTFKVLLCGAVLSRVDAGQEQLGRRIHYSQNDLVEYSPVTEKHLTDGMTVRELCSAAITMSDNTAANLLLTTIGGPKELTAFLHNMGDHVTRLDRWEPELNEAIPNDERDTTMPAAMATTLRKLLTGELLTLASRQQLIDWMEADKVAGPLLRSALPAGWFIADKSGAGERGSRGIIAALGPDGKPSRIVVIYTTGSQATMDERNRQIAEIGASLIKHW
VIM-2 inh conf: confirmation of P. aeruginosa VIM-2 metallo-beta-lactamase inhibitors. hit rate 96% among 1,300. inhibition, % at 5.6 µM. shares compounds with VIM-2 inh. purified VIM-2, nitrocefin hydrolysis, epi-absorbance. AID 2187;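 active = inhibition of the VIM-2 beta-lactamase enzyme above about 11% from the earlier first-round screen, limit read from the data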
Large screens that a line does not name were inactive (follow-up assays come after a bar, where shown).

O=Cc1c(NCc2ccc(Cl)cc2)c2ccccc2[nH]c1=O	VIM-2 inh 14.2 | IMP-1 inh-2 inactive | VIM-2 FRET ctr 37.9 | TEM-1 inh inactive | VIM-2 inh conf 23.8
C=CCn1c(SCC(=O)N2CCN(CCO)CC2)nc2sc3c(c2c1=O)CCC3	VIM-2 inh 50 | IMP-1 inh-2 inactive | VIM-2 FRET ctr inactive | TEM-1 inh inactive | VIM-2 inh conf 64
Cc1cc(OCC(=O)NCc2cccnc2)c2c(C)c(C)c(=O)oc2c1	VIM-2 inh 22 | IMP-1 inh-2 inactive | VIM-2 FRET ctr inactive | TEM-1 inh inactive | VIM-2 inh conf 31
CCOC(=O)c1cnc2c(Cl)cccc2c1NCCCN1CCOCC1	VIM-2 inh 20 | IMP-1 inh-2 inactive | VIM-2 FRET ctr inactive | TEM-1 inh inactive | VIM-2 inh conf 28
Cc1cc(OCC(=O)NCc2ccncc2)c2c(C)c(C)c(=O)oc2c1	VIM-2 inh 44 | IMP-1 inh-2 inactive | VIM-2 FRET ctr inactive | TEM-1 inh inactive | VIM-2 inh conf 55
COc1ccccc1Nc1nc(N)nc(CCl)n1	none
Cc1cc(N2CCC(C(=O)NC3CC3)CC2)nc(-c2ccccc2)n1	none
O=C(CN1CCCCC1)n1c2ccccc2c2ccccc21	none
COC(=O)CN1C(=O)[C@H]2[C@@H](C3CC3)N3C(=O)CN(Cc4ccccn4)C(=O)[C@@]3(Cc3ccccc3)[C@H]2C1=O	none
CCN(CC)CCCNc1cc(C(F)(F)F)c(C#N)c2nc3ccccc3n12	VIM-2 inh 29 | IMP-1 inh-2 inactive | VIM-2 FRET ctr inactive | TEM-1 inh inactive | VIM-2 inh conf 41
Cn1c(N)c(C(=O)COC(=O)c2cc(C3CC3)nc3ccccc23)c(=O)n(C)c1=O	VIM-2 inh 13 | IMP-1 inh-2 inactive | VIM-2 FRET ctr inactive | TEM-1 inh inactive | VIM-2 inh conf 63
Cc1cc(C)n2nc(/C(C#N)=C/c3ccccn3)c(C#N)c2n1	VIM-2 inh 44.9 | IMP-1 inh-2 inactive | VIM-2 FRET ctr inactive | TEM-1 inh inactive | VIM-2 inh conf 7.7
Cn1c(SCC(=O)Nc2ccc(Br)cn2)nnc1C1CC1	none
CCOC(=O)c1c(-c2ccccc2)oc2ccc(OCC(O)CNCCN(C)C)cc12 (centres undefined)	DNA FID counter 51.1, VIM-2 inh 25.1 | IMP-1 inh-2 inactive | VIM-2 FRET ctr 20.0 | TEM-1 inh inactive | VIM-2 inh conf 38.1
O=C(Nc1ccc(N2CCN(Cc3ccccc3)CC2)cc1)c1ncn[nH]1	VIM-2 inh 13 | IMP-1 inh-2 inactive | VIM-2 FRET ctr inactive | TEM-1 inh inactive | VIM-2 inh conf 25
O=C(O)C1Sc2[nH]c(=O)sc2C2c3cc(Cl)ccc3OC(=O)C12 (centres undefined)	VIM-2 inh 14.2 | IMP-1 inh-2 inactive | VIM-2 FRET ctr 41.0 | TEM-1 inh inactive | VIM-2 inh conf 28.8
Cc1cc(C)c(C(=O)COC(=O)c2cccnc2Cl)c(C)c1	none
COc1ccc2[nH]c(C(=O)O)c(CCC(=O)O)c2c1	none
CN(CCCNC(=O)c1cc2c(Cl)nc3ccccc3c2s1)Cc1ccccc1	VIM-2 inh 22 | IMP-1 inh-2 inactive | VIM-2 FRET ctr inactive | TEM-1 inh inactive | VIM-2 inh conf 31
CCN(CC)CCCNc1nc2cc(OC)c(OC)cc2c2nc(-c3cccnc3)nn12	VIM-2 inh 22 | IMP-1 inh-2 inactive | VIM-2 FRET ctr inactive | TEM-1 inh inactive | VIM-2 inh conf 42
Oc1ccccc1/C=N/NC(=S)NC1CC2C=CC1C2 (centres undefined)	none
O=C(NCCO)c1ccc2nc(-c3ccco3)c(-c3ccco3)nc2c1	UBC9 SUMO inh inconclusive
Cc1c(OCC(=O)NCCCn2ccnc2)ccc2c3c(c(=O)oc12)CCCC3	VIM-2 inh 54 | IMP-1 inh-2 inactive | VIM-2 FRET ctr inactive | TEM-1 inh inactive | VIM-2 inh conf 64
CCOC(=O)C1CCN(CC(O)COc2ccc(C(C)(C)CC)cc2)CC1 (centres undefined)	none
COc1ccccc1-c1n[nH]c(=S)n1Cc1ccco1	VIM-2 inh 16 | IMP-1 inh-2 inactive | VIM-2 FRET ctr 47 | TEM-1 inh inactive | VIM-2 inh conf 29
O=Cc1cnc(N2CCN(Cc3ccccc3)CC2)s1	none
Cc1ccc(Sc2ncnc3onc(C)c23)cc1	none
CCO[C@H]1c2c(ccc3ccc(=O)oc23)OC(C)(C)[C@@H]1O	none (no result: DNA FID counter, UBC9 SUMO inh, VIM-2 inh, NALP1 inh, IMP-1 inh-1)
CC(C)N1CC(C(=O)Nc2ccc(Cl)c([N+](=O)[O-])c2)CC1=O (centres undefined)	none
COc1ccc(S(=O)(=O)Nc2ccc(N3CCOCC3)nc2)cc1	none
CC1=CCC(C(=O)O)(C(=O)N/N=C/c2cccs2)C(c2ccc(Cl)cc2)C1 (centres undefined)	VIM-2 inh 15 | IMP-1 inh-2 inactive | VIM-2 FRET ctr inactive | TEM-1 inh inactive | VIM-2 inh conf inactive
CN(C)CCSc1nc(N)c2c3c(sc2n1)CN(C)CC3	none
CCCOc1cccc(C2C(C(=O)c3ccc(C)o3)=C(O)C(=O)N2c2nc(C)c(C(C)=O)s2)c1 (centres undefined)	none
Cc1c(OC(C)C(=O)NCc2ccccn2)ccc2c3c(c(=O)oc12)CCCC3 (centres undefined)	VIM-2 inh 16 | IMP-1 inh-2 inactive | VIM-2 FRET ctr inactive | TEM-1 inh inactive | VIM-2 inh conf 23
CC(=O)NCC(=O)OCc1ccc([N+](=O)[O-])cc1	none
O=C1CCCCC1C(O)c1ccc(Cl)cc1 (centres undefined)	none
CCOc1cc2nc(-c3ccc(OC)c(OC)c3)nc(NCCCN3CCOCC3)c2cc1OC	DNA FID counter 43, VIM-2 inh 26 | IMP-1 inh-2 inactive | VIM-2 FRET ctr inactive | TEM-1 inh inactive | VIM-2 inh conf 49
CCOc1ccc(NC(=O)CN(C)C(=O)CCCOc2ccc(Br)cc2)cc1OCC	none (no result: DNA FID counter, UBC9 SUMO inh, VIM-2 inh, NALP1 inh, IMP-1 inh-1)
COc1ccc(C(=O)NCCCN2CCOCC2)cc1OC	none (no result: SUMO Mot1 rescue)
CCCc1n[nH]c(=S)n1Cc1ccco1	VIM-2 inh 17 (no result: NALP1 inh) | IMP-1 inh-2 inactive | VIM-2 FRET ctr 40 | TEM-1 inh inactive | VIM-2 inh conf 25
O=C(O)c1[nH]c2ccc(Cl)cc2c1CCN1C(=O)c2ccccc2C1=O	VIM-2 inh 65 | IMP-1 inh-2 inactive | VIM-2 FRET ctr 79 | TEM-1 inh inactive | VIM-2 inh conf 74
CCn1cc(C(=O)NCCCN(C)C)c(=O)c2cc(F)c(N3CCN(C)CC3)cc21	DNA FID counter 68, VIM-2 inh 21 (no result: NALP1 inh) | IMP-1 inh-2 inactive | VIM-2 FRET ctr inactive | TEM-1 inh inactive | VIM-2 inh conf 36
